Experimental data: ChEMBL document CHEMBL1157729, “Structure-activity relationship and mechanism of action studies of manzamine analogues for the control of neuroinflammation and cerebral infections” (J Med Chem, 2010)

How the values were obtained:
Plasmodium berghei [1] = assay: Antiplasmodial activity in Plasmodium berghei NK65 infected in Swiss Webster mice (Mus musculus) assessed as survivability at 1.1 mg/kg, perorally administered 1 day after infection for 3 days measured after 28 days post infection; assay type: functional; settings: route oral
Outline: (§1)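 Male Swiss Webster mice (18-20 g), at least 5 per group, inoculated i.p. with 2×10^7 P. berghei NK-65-parasitized red cells from a donor mouse. Oral dosing (100 μl, in SSV or 0.01 M HCl dilutions) from day one post-infection on a 3-day schedule (modified Peters test). Giemsa-stained tail-blood smears read from day 5 to day 28. Cure means no parasitemia through day 28.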

MDCK = assay: Apparent permeability across apical to basolateral side of MDCK cells expressing MDR; assay type: ADME, cell-based, Canis lupus familiaris; settings: dog
Outline: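 MDR-MDCK cells (passage 12-40) seeded at 75,000 cells/cm2 and grown 8 days on Transwell inserts to a monolayer. Bidirectional transport over 2 h in HBSS pH 7.4 with test substance at 50 μM and caffeine (5 μM) as standard. Donor and receiver samples quantified by LC-MS. Cumulative amount transported plotted against time to derive apparent permeability.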

Plasmodium berghei [2] = assay: Antiplasmodial activity against Plasmodium berghei NK65 infected in Swiss Webster mice (Mus musculus) assessed as inhibition of parasitaemia at 10 mg/kg, perorally administered 1 day after infection for 3 days measured after 5 days post infection; assay type: functional; settings: route oral
Outline: (§2)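 Male Swiss Webster mice (18-20 g, ≥5/group) inoculated i.p. with 2×10^7 P. berghei NK-65 parasitized RBC; oral dosing (100 μl, SSV or dilute HCl vehicle) once daily for 3 days from day 1; Giemsa-stained tail blood smears days 5–28; inhibition is % decrease versus untreated controls on day 5.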

Plasmodium berghei [3] = assay: Antiplasmodial activity against Plasmodium berghei NK65 infected in Swiss Webster mice (Mus musculus) assessed as average parasitaemia at 1.1 mg/kg, perorally administered 1 day after infection for 3 days measured after 7 days post infection; assay type: functional; settings: route oral
Plasmodium berghei [4] = assay: Antiplasmodial activity against Plasmodium berghei NK65 infected in Swiss Webster mice (Mus musculus) assessed as average parasitaemia at 3.3 mg/kg, perorally administered 1 day after infection for 3 days measured after 10 days post infection; assay type: functional; settings: route oral
Plasmodium berghei [5] = assay: Antiplasmodial activity against Plasmodium berghei NK65 infected in Swiss Webster mice (Mus musculus) assessed as survivability at 5 mg/kg, perorally administered 1 day after infection for 3 days measured after 28 days post infection; assay type: functional; settings: route oral
Plasmodium berghei [6] = assay: Antiplasmodial activity against Plasmodium berghei NK65 infected in Swiss Webster mice (Mus musculus) assessed as inhibition of parasitaemia at 100 mg/kg, perorally administered 1 day after infection measured after 5 days post infection; assay type: functional; settings: route oral
Outline: (§3)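 Male Swiss Webster mice (18-20 g, ≥5/group) inoculated i.p. with 2×10^7 P. berghei NK-65 parasitized RBC, given a single oral dose (100 μl, SSV or dilute HCl vehicle); parasitemia by Giemsa-stained tail blood smears days 5–28; activity as % decrease versus untreated controls on day 5.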

Plasmodium berghei [7] = assay: Antiplasmodial activity against Plasmodium berghei NK65 infected in Swiss Webster mice (Mus musculus) assessed as average parasitaemia at 10 mg/kg, perorally administered 1 day after infection for 3 days measured after 21 days post infection; assay type: functional; settings: route oral
Plasmodium berghei [8] = assay: Antiplasmodial activity against Plasmodium berghei NK65 infected in Swiss Webster mice (Mus musculus) assessed as average parasitaemia at 10 mg/kg, perorally administered 1 day after infection for 3 days measured after 28 days post infection; assay type: functional; settings: route oral; outline: as §2
Plasmodium berghei [9] = assay: Antiplasmodial activity against Plasmodium berghei NK65 infected in Swiss Webster mice (Mus musculus) assessed as average parasitaemia at 5 mg/kg, perorally administered 1 day after infection for 3 days measured after 28 days post infection; assay type: functional; settings: route oral
Plasmodium berghei [10] = assay: Antiplasmodial activity against Plasmodium berghei NK65 infected in Swiss Webster mice (Mus musculus) at 3.3 mg/kg, po; assay type: functional; outline: as §1
Plasmodium berghei [11] = assay: Antiplasmodial activity against Plasmodium berghei NK65 infected in Swiss Webster mice (Mus musculus) assessed as average parasitaemia at 100 mg/kg, perorally administered 1 day after infection measured after 5 days post infection; assay type: functional; settings: route oral; outline: as §3
Plasmodium berghei [12] = assay: Antiplasmodial activity against Plasmodium berghei NK65 infected in Swiss Webster mice (Mus musculus) assessed as average parasitaemia at 100 mg/kg, perorally administered 1 day after infection measured after 14 days post infection; assay type: functional; settings: route oral; outline: as §3
Plasmodium berghei [13] = assay: Antiplasmodial activity against Plasmodium berghei NK65 infected in Swiss Webster mice (Mus musculus) assessed as average parasitaemia at 200 mg/kg, perorally administered 1 day after infection measured after 14 days post infection; assay type: functional; settings: Plasmodium berghei, NK65, route oral
Outline: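 Male Swiss Webster mice (18-20 g), at least 5 per group, were inoculated ip with 2×10^7 P. berghei NK-65-parasitized red cells from a donor mouse and given a single oral dose (100 μl). Stock was made in SSV or 0.1 M HCl and diluted in SSV or 0.01 M HCl. Parasitemia was read from Giemsa-stained tail blood smears from day 5 to day 28. Cure meant no parasitemia through day 28.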

Plasmodium berghei [14] = assay: Antiplasmodial activity against Plasmodium berghei NK65 infected in Swiss Webster mice (Mus musculus) assessed as average parasitaemia at 50 mg/kg, perorally administered 1 day after infection measured after 21 days post infection; assay type: functional; settings: route oral; outline: as §3
Plasmodium berghei [15] = assay: Antiplasmodial activity against Plasmodium berghei NK65 infected in Swiss Webster mice (Mus musculus) assessed as average parasitaemia at 100 mg/kg, perorally administered 1 day after infection measured after 21 days post infection; assay type: functional; settings: route oral; outline: as §3
Plasmodium berghei [16] = assay: Antiplasmodial activity against Plasmodium berghei NK65 infected in Swiss Webster mice (Mus musculus) assessed as average parasitaemia at 100 mg/kg, perorally administered 1 day after infection measured after 28 days post infection; assay type: functional; settings: route oral; outline: as §3
Plasmodium berghei [17] = assay: Antiplasmodial activity against Plasmodium berghei infected in mice (Mus musculus) at 10 mg/kg, perorally administered 1 day post infection for 3 days; assay type: functional; settings: route oral
Mus musculus = assay: Toxicity in Plasmodium berghei NK65 infected Swiss Webster mice (Mus musculus) assessed as weight loss at 200 mg/kg, perorally; assay type: organism-based; design: dose 200 mg/kg, route oral; settings: in vivo, po
Outline: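 P. berghei NK-65 infection in male Swiss Webster mice (18-20 g; 2×10^7 parasitized erythrocytes i.p.; ≥5 per group). A single oral dose of 100 μl, diluted in SSV or 0.01 M HCl, then observation for toxicity signs and body weight. Parasitemia read from Giemsa-stained tail smears from day 5 through day 28. Mice free of parasitemia through day 28 counted as cured.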

HeLa [18] = assay: Cytotoxicity against human HeLa cells after 48 hrs by trypan blue exclusion assay; assay type: functional
HeLa [19] = assay: Cell cycle arrest in human HeLa cells assessed as increase in G0/G1 phase accumulation at 5 uM after 24 hrs by FACS analysis; assay type: functional
HeLa [20] = assay: Cell cycle arrest in human HeLa cells assessed as increase in G0/G1 phase accumulation at 20 uM after 24 hrs by FACS analysis; assay type: functional
HeLa [21] = assay: Cell cycle arrest in human HeLa cells assessed as decrease in G2/M phase accumulation at 10 uM after 24 hrs by FACS analysis; assay type: functional; design: scale not given: the % may be the effect or the level left
HeLa [22] = assay: Cell cycle arrest in human HeLa cells assessed as decrease in G2/M phase accumulation at 20 uM after 24 hrs by FACS analysis; assay type: functional; design: scale not given: the % may be the effect or the level left

Compound: O[C@]12C=C(c3nccc4c3[nH]c3ccccc34)[C@@H]3CCN(CCCC/C=C\CC1)C[C@@]31C[C@@H]3/C=C\CCCCN3[C@H]12 [MANZAMINE A]
- inhibition in vivo at 1.1 mg/kg (Plasmodium berghei [1]): 50%
- Papp (MDCK): 0.87 ×10⁻⁶ cm/s
- inhibition in vivo at 10 mg/kg (Plasmodium berghei [2]): 98%
- inhibition in vivo at 1.1 mg/kg (Plasmodium berghei [3]): 5.5%
- inhibition in vivo at 3.3 mg/kg (Plasmodium berghei [4]): 4.3%
- inhibition in vivo at 5 mg/kg (Plasmodium berghei [5]): 100%
- inhibition in vivo at 100 mg/kg (Plasmodium berghei [6]): 100%
- inhibition in vivo at 10 mg/kg (Plasmodium berghei [7]): 1.9%
- inhibition in vivo at 10 mg/kg (Plasmodium berghei [8]): 3.3%
- inhibition in vivo at 5 mg/kg (Plasmodium berghei [9]): 39.3%
- inhibition in vivo at 3.3 mg/kg (Plasmodium berghei [10]): > 30%
- inhibition in vivo at 100 mg/kg (Plasmodium berghei [11]): 0%
- inhibition in vivo at 100 mg/kg (Plasmodium berghei [12]): 0%
- inhibition in vivo at 200 mg/kg (Plasmodium berghei [13]): 0%
- inhibition in vivo at 50 mg/kg (Plasmodium berghei [14]): 5.2%
- inhibition in vivo at 100 mg/kg (Plasmodium berghei [15]): 0%
- inhibition in vivo at 100 mg/kg (Plasmodium berghei [16]): 0%
- Activity (Plasmodium berghei [17]): 14.3 days
- Activity (Mus musculus): Toxic
- Activity (HeLa [18]): 2 µg/mL
- Activity (HeLa [19]): 56.3%
- Activity (HeLa [20]): 67.2%
- Activity (HeLa [21]): 13.6%
- Activity (HeLa [22]): 11.8%
